HSP90 inh: HSP90 refolding inhibition in rabbit reticulocyte lysate; luciferase refolding luminescence, 3 h; 0.91% of 290,000 active; inhibition, % at 5.6 µM;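 active means inhibition above the screen-wide mean plus 3 SD, computed separately per campaign, cut at about 16% in these data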;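 further: 0% = DMSO wells and 100% = 60 µM geldanamycin wells; inhibitors lower the luminescence because luciferase stays unfolded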
HSF1 inh: HSF1 inhibition; NIH3T3-HGL HSE-luciferase, MG132-induced, luminescence 8 h; stronger effect = lower value; activity change, negative = inhibition, % at 7.5 µM (by protocol); 0.77% of 300,000 active; AID 2098;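 active means more than half of replicate wells show activity change below -50%, luminescence cut by over half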;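 further: luciferase reports HSF-1 transcriptional activity via heat shock element; 0% = median of DMSO wells and -100% = zero luminescence signal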
FID counter: displaces DNA intercalator in HCV helicase counter-screen. DNA fluorescent intercalator displacement, fluorescence. inhibition, % at 7.9 µM. 0.17% of 290,000 active. AID 1845; in the data active means inhibition above about 37%;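 further: 0% = vehicle and 100% = reference compound; higher means more ethidium bromide displaced from hairpin DNA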
HSF-1 act: increases HSF-1 driven luciferase reporter signal | NIH3T3-HGL HSF-1 luciferase reporter, MG132, 8 h; 100% = twice DMSO control signal | AID 504408 | 1.7% of 300,000 active | activation, % at 9 µM;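 active means mean replicate activation of at least 50% with a set share of replicates each reaching 50%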;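 further: 0% = median of the neutral control wells and 100% = twice that signal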
NS3 helicase inh: inhibitors of Hepatitis C virus NS3 helicase | NS3 helicase DNA unwinding, Cy5 molecular beacon fluorescence | inhibition, % at 10.9 µM | 0.56% of 290,000 active | AID 1800;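 active means inhibition above the mean of all tested compounds plus 3 SD, set per campaign, cut at about 35% in these data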;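 further: 0% = DMSO wells and 100% = thioflavine S control wells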
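Assay system – hepatitis C virus NS3 helicase domain fragment enzyme · Buffer or medium – MOPS pH 6.5, MgCl2, DTT, Tween20, BSA · Reagent – Cy5/quencher beacon DNA duplex and ATP to start · Compound – single 10.9 µM dose · Timing – 1 h at 25 °C · Technique – Cy5 beacon fluorescence read at start and 1 h · Measure – % inhibition of unwinding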
core dimer inh: HCV core protein dimerization inhibition. AID 1899. 0.33% of 300,000 active. TR-FRET GST/Flag-core106 dimerization, 1536-well. inhibition, % at 5 µM;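 active means inhibition above the mean of all tested compounds plus 3 SD, set per screening campaign, cut at about 45% in these data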
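Assay system: GST-tagged and Flag-tagged HCV core protein residues 1-106 / Times: compound-protein-antibody incubation 4 h at 22.5 °C / Signal: time-resolved FRET, ex 340 nm, em 617 and 671 nm / Evaluation: % inhibition based on acceptor/donor emission ratio / Benchmarks: wells lacking GST-core106 and wells with excess unlabelled core106 / Repeats: singlicate, one well per compound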
* marks the source's active call; other numbers are inactive results; nt = not tested or not shown. Most compounds without a hit are left out; they make up all but 3.9% or so of the library.

SMILES	HSP90 inh	HSF1 inh	FID counter	HSF-1 act	NS3 helicase inh	core dimer inh
CCOC(=O)N/N=C\c1ccc([N+](=O)[O-])s1	-0.7	9.5	4.7	8.4	-6.1	-2.0
CCOC(=O)c1sc(N)nc1-c1ccccc1	1.4	-26.0	-5.0	-41.0	1.7	2.7
O=C(CCNC(=O)c1ccc(Cl)cc1)Nc1ncccc1O	-3.0	-86.7*	-11.0	-89.3	-0.3	11.8
Cc1ccc(S(=O)(=O)c2c(N)n(Cc3ccco3)c3nc4ccccc4nc23)cc1C	4.6	49.6	-12.8	72.5*	12.8	13.6
CS(=O)(=O)c1ccc2nc(NC(=O)c3ccc(S(=O)(=O)NCC4CCCO4)cc3)sc2c1 (centres undefined)	4.0	1.6	-8.3	-14.0	2.8	4.4
C/C(CC(=O)Nc1ccccn1)=N\NC(=O)C(=O)Nc1cccc(C)c1	3.0	2.5	-15.1	-0.1	8.5	0.0
O=C(NN1C(=O)/C(=C/C=C/c2ccccc2)SC1=S)c1ccncc1	4.9	-4.3	-14.8	1.7	25.6	48.7*
COc1ccc(S(=O)(=O)Nc2cc(Sc3ncn[nH]3)c(O)c3ccccc23)cc1	76.5*	nt	5.4	nt	7.2	nt
Cc1cc(C)cc(NC(=S)N=Nc2c(O)n(C)c3ccc(S(=O)(=O)N4CCOCC4)cc23)c1	2.2	-0.7	5.7	6.5	8.7	38.9
COc1cc(/C=C(/C#N)C(=O)c2c(C)[nH]c3ccccc23)ccc1OCC#N	5.4	41.5	-4.7	68.4*	-4.1	10.0
COc1cccc(NC(=O)c2ccc(NCCCN3CC(C)CC(C)C3)c([N+](=O)[O-])c2)c1 (centres undefined)	4.1	1.0	50.6*	11.0	-88.2	nt
Cc1ccc(NC(=O)Nc2cccc3ccccc23)cc1	2.0	4.1	3.9	13.2	3.4	2.2
CCOC(=O)c1cnc2ccc(C)cc2c1Sc1ccc(F)cc1	-1.4	38.1	-12.2	60.1*	-5.3	5.0
COc1ccc(/C=C/C(=O)NC(C)CCc2ccccc2)cc1OC (centres undefined)	0.2	-43.6	-13.2	-55.6	-8.7	2.4
CCOC(=O)c1cc2c(c(CSc3nc4ccccc4c(=O)n3Cc3ccco3)c1)OCOC2	-2.3	17.4	-6.3	58.0*	4.6	7.9
CCOC(=O)CC(NS(=O)(=O)c1ccc2[nH]cc(C(=O)O)c(=O)c2c1)c1ccc(OCC)c(OC)c1 (centres undefined)	2.3	44.8	3.0	88.1*	12.4	-32.5
Cc1ccc2c(CC(=O)OCc3cc(=O)n4c(n3)sc3ccccc34)coc2c1	-2.8	-1.3	-1.9	4.0	5.8	89.7*
O=C(O)c1cccc(N2C(=O)/C(=C/c3ccc([N+](=O)[O-])cc3)C=C2c2ccccc2)c1	13.6	-71.7*	-29.1	-74.3	16.5	17.0
Cc1cc(-c2nnc(CCC(=O)N(C)Cc3cccc4ccccc34)o2)no1	3.1	42.2	-27.6	64.3*	-2.9	-1.8
CC(=Nc1ccccc1)C1=C(O)CCCC1=O	3.0	9.5	-9.4	62.7*	12.8	6.8
CCCCc1cc(O)c(CCCC)c(O)c1	-2.7	127.1	-2.8	182.1*	-2.7	-12.3
COc1ccc(C2Nc3ccccc3C(=O)N2c2ccccc2)cc1Cn1cc([N+](=O)[O-])cn1 (centres undefined)	-0.1	6.3	-4.3	15.4	4.1	5.9
CN(C(=O)CO/N=C/c1ccc(Cl)cc1)c1ccccc1	-0.2	2.3	-23.9	-19.2	0.5	0.6
O=C1NC(c2ccncc2)Nc2ccccc21 (centres undefined)	-3.4	1.2	-1.4	-18.6	-5.0	-9.8
CC1Cc2ccccc2N1Cc1nc2scc(-c3cccs3)c2c(=O)[nH]1 (centres undefined)	1.2	-5.9	-12.1	-7.2	28.2	55.2*
SMILES	HSP90 inh	HSF1 inh	FID counter	HSF-1 act	NS3 helicase inh	core dimer inh
Cc1cc(/C=C2/C(=O)N(C)C(=S)N2C)ccc1N1CCCC1	-3.5	38.5	3.2	74.4*	-2.8	-16.1
Cc1ccc(Sc2ccc(NC(=O)CCl)cc2)cc1C	3.6	-4.3	-3.7	-12.3	-7.1	-5.5
CCCOC1CCCN(C(=O)CCc2nnc(Cc3cccc(C)c3)o2)C1 (centres undefined)	-2.3	30.2	-28.3	63.1*	-11.0	1.8
CCCCCCN1CC(=O)N2[C@@H](Cc3c([nH]c4ccccc34)C2(C)C)C1=O	0.4	-51.4*	-32.5	-58.4	-9.6	12.8
O=c1c(Cl)c(Cl)cnn1Cc1ccc(F)cc1	4.8	23.8	4.0	29.0	6.6	-63.3
CCCCOc1cccc(C2C(C(=O)c3cccs3)=C(O)C(=O)N2Cc2cccnc2)c1 (centres undefined)	1.4	-64.4*	-48.6	-73.4	19.9	10.2
CCOc1ccc(OCCC(=O)OCC(=O)Nc2cc(OCC)c(N3CCOCC3)cc2OCC)cc1	nt	85.4	nt	111.2*	nt	6.8
CC(C)CC(=O)Nc1ccc2c(c1)oc1ccccc12	-0.7	32.3	-0.7	61.7*	-6.6	-0.2
O=S(=O)(Nc1nc2ccccc2nc1N1CCc2ccccc2C1)c1ccc(Cl)cc1	-4.8	19.7	-10.3	57.2*	6.4	9.6
C/C(=N\O)c1ccc2c3c([nH]c2c1)CCCC3	-2.0	60.7	-4.0	93.0*	-3.3	10.5
C=C(C)Cn1c(SCC(=O)O)nnc1-c1ccc(OC)cc1	0.0	16.7	-3.1	58.9*	-8.7	-6.3
Cc1ncc(CO)c2c1Oc1nc(-c3ccccc3)nc(SCC(=O)N(C)c3ccccc3)c1C2	2.5	-5.8	-49.0	-3.3	3.9	13.8
Cc1csc(NC(=O)CSc2nnc3c4ccccc4nc(C(C)(C)C)n23)n1	1.5	-4.7	-2.0	-4.5	-2.5	13.0
N#Cc1ccc(COn2nnc3ccccc32)cc1	-1.3	10.9	-3.8	22.0	1.5	-4.9
CCN(c1ccccc1)S(=O)(=O)c1ccc(Cl)c(NC(=O)CSc2nnc(C)s2)c1	3.5	-66.4*	-26.8	-72.5	13.8	-0.1
COc1ccc(OCCNc2cc(Cl)ccc2[N+](=O)[O-])cc1	3.3	1.0	-3.1	-4.6	-6.9	0.6
Cc1cc(N)n(-c2ccc(C(=O)O)cc2)n1	7.2	-67.0*	-3.1	-73.7	10.0	-1.4
COc1cc(C2/C(=C(\O)c3ccc4c(c3)CC(C)O4)C(=O)C(=O)N2CC2CCCO2)cc(OC)c1OC (centres undefined)	5.3	-1.7	-34.7	-11.3	12.7	nt
CC(C(=O)NCC1CCCCC1)N1CCN(S(=O)(=O)c2ccccc2F)CC1 (centres undefined)	0.6	-3.8	-30.7	-7.1	-0.6	1.9
O=C(NNC(=O)c1ccccc1C(=O)O)c1ccc(O)cc1	1.5	-2.1	2.8	-10.0	-1.5	-2.2
O=C(NCCN1CCOCC1)c1cc2ccccc2oc1=O	-2.7	7.5	-2.7	-10.8	6.7	-1.7
CCOC(=O)Cc1cnc(NC(=O)NC(C(=O)OCC)(c2ccccc2)C(F)(F)F)s1 (centres undefined)	-2.2	51.6	-19.4	112.9*	0.5	-1.8
CCN1CC(CN(C)Cc2nc(COc3ccccc3)no2)CC1=O (centres undefined)	-2.9	22.9	-11.6	54.8*	-2.0	0.1

Screening results as filed in PubChem BioAssay.
